Active and inactive are the calls of the source. The calls are words filed in the database; no cut-off is given here.
Tests used:
[1] = biological target: T1, Serine/threonine-protein kinase Chk1 (Homo sapiens) (UniProt O14757); assay: Residual activity of Chk1 at 1 uM
T1 sequence (whole entry): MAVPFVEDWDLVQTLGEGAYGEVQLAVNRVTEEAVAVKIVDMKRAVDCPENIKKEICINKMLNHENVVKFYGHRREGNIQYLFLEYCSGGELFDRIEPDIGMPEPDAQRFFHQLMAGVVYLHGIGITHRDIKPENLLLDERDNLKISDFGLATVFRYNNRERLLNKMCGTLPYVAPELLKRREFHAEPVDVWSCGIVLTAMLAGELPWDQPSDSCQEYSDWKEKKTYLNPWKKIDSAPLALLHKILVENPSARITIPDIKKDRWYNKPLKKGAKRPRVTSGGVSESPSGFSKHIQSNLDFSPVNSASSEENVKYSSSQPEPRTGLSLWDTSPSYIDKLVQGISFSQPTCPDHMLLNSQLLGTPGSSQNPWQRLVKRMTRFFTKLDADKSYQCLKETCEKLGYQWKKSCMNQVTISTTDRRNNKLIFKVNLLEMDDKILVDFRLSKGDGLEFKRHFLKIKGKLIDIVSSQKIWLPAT

Homo sapiens [2] = species: Homo sapiens; assay: Residual activity of CDK7/cyclin H at 1 uM
[3] = biological target: T2, Serine/threonine-protein kinase Chk1 (Homo sapiens, UniProt O14757); assay: Inhibition of human Chk1 expressed in Sf9 cells
T2 sequence (O14757 whole entry): T1 sequence (whole entry)
Summary of the method: (§1)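 Full-length human Chk1 with an N-terminal GST tag, purified from baculovirus-infected Sf9 cells or purchased. Stopped with orthophosphoric acid and captured on phosphocellulose filters for scintillation counting. Percent inhibition at 10 µM; IC50 from 12 concentrations over 6 logs, duplicate points averaged.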

Homo sapiens [4] = species: Homo sapiens; assay: Inhibition of CDK2/cyclin A at 1 uM; values are per cent of control
[5] = biological target: RAF proto-oncogene serine/threonine-protein kinase (Homo sapiens) (UniProt P04049); assay: Residual activity of cRAF at 1 uM
Chain of RAF proto-oncogene serine/threonine-protein kinase (Homo sapiens) (P04049 whole entry): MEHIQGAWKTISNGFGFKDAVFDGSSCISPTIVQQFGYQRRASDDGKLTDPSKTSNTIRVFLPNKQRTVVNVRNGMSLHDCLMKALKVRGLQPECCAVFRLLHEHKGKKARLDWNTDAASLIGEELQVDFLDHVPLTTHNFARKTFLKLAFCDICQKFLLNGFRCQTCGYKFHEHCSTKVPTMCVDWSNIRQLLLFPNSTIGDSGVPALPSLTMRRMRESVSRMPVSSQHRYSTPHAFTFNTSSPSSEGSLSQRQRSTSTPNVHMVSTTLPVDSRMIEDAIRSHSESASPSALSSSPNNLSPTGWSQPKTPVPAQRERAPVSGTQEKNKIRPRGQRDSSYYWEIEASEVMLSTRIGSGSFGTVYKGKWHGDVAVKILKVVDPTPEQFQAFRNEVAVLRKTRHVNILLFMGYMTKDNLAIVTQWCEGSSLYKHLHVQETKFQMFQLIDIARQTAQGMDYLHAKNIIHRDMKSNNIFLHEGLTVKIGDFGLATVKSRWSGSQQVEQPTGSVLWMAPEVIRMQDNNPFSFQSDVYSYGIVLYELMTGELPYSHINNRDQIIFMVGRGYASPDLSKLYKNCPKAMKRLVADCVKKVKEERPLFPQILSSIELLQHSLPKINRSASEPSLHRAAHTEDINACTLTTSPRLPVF

[6] = biological target: Dual specificity mitogen-activated protein kinase kinase 1 (Homo sapiens) (UniProt Q02750); assay: Residual activity of MEK1 at 1 uM
Chain of Dual specificity mitogen-activated protein kinase kinase 1 (Homo sapiens) (Q02750 whole entry): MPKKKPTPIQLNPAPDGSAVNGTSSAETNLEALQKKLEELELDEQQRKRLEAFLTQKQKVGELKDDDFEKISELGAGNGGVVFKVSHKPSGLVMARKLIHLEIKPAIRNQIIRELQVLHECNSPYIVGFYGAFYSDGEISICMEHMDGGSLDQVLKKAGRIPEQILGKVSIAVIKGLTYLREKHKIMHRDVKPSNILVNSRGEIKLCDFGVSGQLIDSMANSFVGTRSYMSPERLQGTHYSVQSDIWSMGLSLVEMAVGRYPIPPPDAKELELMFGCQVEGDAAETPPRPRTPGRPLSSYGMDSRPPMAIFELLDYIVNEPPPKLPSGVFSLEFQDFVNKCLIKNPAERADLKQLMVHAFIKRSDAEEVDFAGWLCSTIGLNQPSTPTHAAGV

[7] = biological target: Casein kinase II subunit alpha (Homo sapiens) (UniProt P68400); assay: Residual activity of CK2 at 1 uM
Chain of Casein kinase II subunit alpha (Homo sapiens) (P68400 whole entry, looked up): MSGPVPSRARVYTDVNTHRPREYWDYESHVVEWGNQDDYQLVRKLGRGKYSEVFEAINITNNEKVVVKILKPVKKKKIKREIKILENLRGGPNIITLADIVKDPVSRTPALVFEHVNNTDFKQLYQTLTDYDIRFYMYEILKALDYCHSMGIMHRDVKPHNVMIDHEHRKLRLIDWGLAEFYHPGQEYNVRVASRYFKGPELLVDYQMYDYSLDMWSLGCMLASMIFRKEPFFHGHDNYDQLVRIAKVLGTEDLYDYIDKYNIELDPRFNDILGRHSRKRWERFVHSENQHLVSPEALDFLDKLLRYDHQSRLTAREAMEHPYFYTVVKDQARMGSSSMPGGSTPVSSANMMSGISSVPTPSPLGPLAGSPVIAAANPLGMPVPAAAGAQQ

[8] = biological target: Glycogen synthase kinase-3 beta (Homo sapiens) (UniProt P49841); assay: Inhibition of GSK3-beta at 1 uM; values are per cent of control
Chain of Glycogen synthase kinase-3 beta (Homo sapiens) (P49841 whole entry, looked up): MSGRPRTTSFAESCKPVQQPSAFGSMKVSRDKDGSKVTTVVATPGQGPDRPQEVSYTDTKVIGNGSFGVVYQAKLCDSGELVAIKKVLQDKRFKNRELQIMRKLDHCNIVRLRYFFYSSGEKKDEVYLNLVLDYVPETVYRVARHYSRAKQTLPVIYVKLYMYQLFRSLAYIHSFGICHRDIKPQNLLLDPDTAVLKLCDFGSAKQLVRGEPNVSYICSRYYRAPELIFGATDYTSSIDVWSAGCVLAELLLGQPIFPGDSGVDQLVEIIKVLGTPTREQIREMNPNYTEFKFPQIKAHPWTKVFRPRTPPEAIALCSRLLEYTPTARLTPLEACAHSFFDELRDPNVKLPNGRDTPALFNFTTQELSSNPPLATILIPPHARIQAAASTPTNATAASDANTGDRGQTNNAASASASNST

[9] = biological target: MAP kinase-activated protein kinase 2 (Homo sapiens) (UniProt P49137); assay: Residual activity of MAPKAPK2 at 1 uM
[10] = biological target: Glycogen synthase kinase-3 alpha (Homo sapiens) (UniProt P49840); assay: Inhibition of GSK3-alpha at 1 uM; values are per cent of control
HT-29 = assay: Antiproliferative activity against human HT29 cells […] by microculture tetrazolium assay; type: functional, cell-based
Summary of the method: (§2)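 Human HCT116, human HT29 and murine L1210 tumour cells grown in RPMI 1640 with 10% fetal calf serum, 2 mM L-glutamine, penicillin/streptomycin and 10 mM HEPES pH 7.4. Compounds were taken from 10^-2 M DMSO stocks, diluted 1/100 in RPMI, and cells were exposed continuously to graded concentrations for four doubling times. MTT was added for 4 h at 37 °C and the formazan dissolved in DMSO. IC50 is the concentration lowering optical density 50% versus untreated cells.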

[11] = biological target: CDK9/cyclin T1 (Homo sapiens) (UniProt O60563+P50750); assay: Inhibition of CDK9/cyclin T1 at 1 uM; values are per cent of control
[12] = biological target: T3, Proto-oncogene tyrosine-protein kinase Src (Homo sapiens, UniProt P12931); assay: Inhibition of Src at 10 uM
T3 sequence (P12931 2-536 limits assumed): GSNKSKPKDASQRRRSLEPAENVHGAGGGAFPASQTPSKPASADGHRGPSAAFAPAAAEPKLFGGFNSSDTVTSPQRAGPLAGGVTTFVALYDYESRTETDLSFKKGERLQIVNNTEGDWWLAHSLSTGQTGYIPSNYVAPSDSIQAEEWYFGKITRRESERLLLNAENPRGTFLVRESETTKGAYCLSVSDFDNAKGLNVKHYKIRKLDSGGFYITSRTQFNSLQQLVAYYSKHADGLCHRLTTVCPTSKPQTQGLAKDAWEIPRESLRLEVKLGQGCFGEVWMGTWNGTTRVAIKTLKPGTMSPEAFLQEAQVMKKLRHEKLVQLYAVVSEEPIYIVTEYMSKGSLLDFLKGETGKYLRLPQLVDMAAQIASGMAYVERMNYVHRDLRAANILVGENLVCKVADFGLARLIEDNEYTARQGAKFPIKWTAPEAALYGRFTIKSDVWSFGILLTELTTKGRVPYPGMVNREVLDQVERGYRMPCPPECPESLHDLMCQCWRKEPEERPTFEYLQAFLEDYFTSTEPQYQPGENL
Summary of the method: (§3)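 Started by adding cosubstrate (40 µM ATP stock with [33P]γ-ATP); 20 min at 30 °C. Stopped with 0.85% orthophosphoric acid, filtered on phosphocellulose, washed, then scintillation counted. Percent inhibition at 10 µM; IC50 reported.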

[13] = biological target: T1, Serine/threonine-protein kinase Chk1 (Homo sapiens); assay: Inhibition of human Chk1 expressed in Sf9 cells at 10 uM
Summary of the method: as §1

[14] = biological target: Ribosomal protein S6 kinase beta-1 (Homo sapiens) (UniProt P23443); assay: Residual activity of p70S6K at 1 uM
Chain of Ribosomal protein S6 kinase beta-1 (Homo sapiens) (P23443 whole entry, looked up): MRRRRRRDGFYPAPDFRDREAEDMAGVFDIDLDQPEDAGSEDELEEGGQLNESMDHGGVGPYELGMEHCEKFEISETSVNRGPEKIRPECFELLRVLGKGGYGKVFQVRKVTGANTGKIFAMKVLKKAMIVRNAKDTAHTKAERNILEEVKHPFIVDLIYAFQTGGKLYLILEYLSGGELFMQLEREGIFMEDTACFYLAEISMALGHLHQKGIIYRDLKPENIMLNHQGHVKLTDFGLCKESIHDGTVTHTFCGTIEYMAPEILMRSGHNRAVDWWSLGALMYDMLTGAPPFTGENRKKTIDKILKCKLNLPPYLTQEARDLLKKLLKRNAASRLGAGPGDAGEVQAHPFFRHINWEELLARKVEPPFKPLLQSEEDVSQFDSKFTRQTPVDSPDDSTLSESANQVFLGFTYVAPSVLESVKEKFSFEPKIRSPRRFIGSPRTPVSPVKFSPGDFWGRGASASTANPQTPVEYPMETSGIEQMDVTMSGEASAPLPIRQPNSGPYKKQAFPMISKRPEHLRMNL

Homo sapiens [15] = species: Homo sapiens; assay: Residual activity of PKA at 1 uM
Homo sapiens [16] = species: Homo sapiens; assay: Residual activity of CDK1/cyclin B at 1 uM
[17] = biological target: Protein kinase C alpha type (Homo sapiens) (UniProt P17252); assay: Inhibition of PKCalpha at 1 uM; values are per cent of control
[18] = biological target: Cyclin-dependent kinase 5/CDK5 activator 1 (Homo sapiens) (UniProt Q00535+Q15078); assay: Residual activity of CDK5/p25 at 1 uM
Chain of Cyclin-dependent kinase 5/CDK5 activator 1 (Homo sapiens) (Q00535 whole entry): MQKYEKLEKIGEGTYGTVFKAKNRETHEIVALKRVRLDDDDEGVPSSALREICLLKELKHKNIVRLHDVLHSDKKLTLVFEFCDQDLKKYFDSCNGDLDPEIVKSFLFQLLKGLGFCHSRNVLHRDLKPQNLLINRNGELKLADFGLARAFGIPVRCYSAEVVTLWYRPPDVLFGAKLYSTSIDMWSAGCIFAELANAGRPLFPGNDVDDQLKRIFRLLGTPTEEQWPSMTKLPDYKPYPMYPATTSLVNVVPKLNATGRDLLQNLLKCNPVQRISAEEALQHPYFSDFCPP
Chain of Cyclin-dependent kinase 5/CDK5 activator 1 (Homo sapiens) (Q15078 99-307 partner limits assumed): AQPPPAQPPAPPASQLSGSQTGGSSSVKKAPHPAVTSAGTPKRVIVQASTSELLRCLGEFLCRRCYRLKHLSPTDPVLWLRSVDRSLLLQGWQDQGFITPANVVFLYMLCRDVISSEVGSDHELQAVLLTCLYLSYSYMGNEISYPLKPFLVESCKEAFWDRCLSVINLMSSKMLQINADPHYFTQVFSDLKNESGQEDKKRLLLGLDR

Homo sapiens [19] = species: Homo sapiens; assay: Residual activity of CaMKII at 1 uM
L1210 = assay: Antiproliferative activity against mouse L1210 cells after four doubling times by microculture tetrazolium assay
HCT-116 = assay: Antiproliferative activity against human HCT116 cells […] by microculture tetrazolium assay; type: functional, cell-based
Summary of the method: as §2

[20] = biological target: Casein kinase I isoform delta (Homo sapiens) (UniProt P48730); assay: Inhibition of CK1delta at 1 uM; values are per cent of control
[21] = biological target: Mitogen-activated protein kinase 1 (Homo sapiens) (UniProt P28482); assay: Inhibition of MAPK1 at 1 uM; values are per cent of control
Chain of Mitogen-activated protein kinase 1 (Homo sapiens) (P28482 whole entry): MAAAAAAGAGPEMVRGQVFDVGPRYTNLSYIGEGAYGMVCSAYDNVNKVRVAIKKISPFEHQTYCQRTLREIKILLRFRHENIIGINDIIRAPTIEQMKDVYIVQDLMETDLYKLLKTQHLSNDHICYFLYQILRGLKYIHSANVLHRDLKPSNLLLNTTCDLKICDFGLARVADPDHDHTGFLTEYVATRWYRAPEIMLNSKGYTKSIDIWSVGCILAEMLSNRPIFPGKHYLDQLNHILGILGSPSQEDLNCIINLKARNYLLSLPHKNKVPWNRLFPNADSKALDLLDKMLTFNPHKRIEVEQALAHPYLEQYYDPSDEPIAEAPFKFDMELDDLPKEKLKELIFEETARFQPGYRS

[22] = biological target: RAC-alpha serine/threonine-protein kinase (Homo sapiens) (UniProt P31749); assay: Inhibition of PKBalpha at 1 uM; values are per cent of control
Chain of RAC-alpha serine/threonine-protein kinase (Homo sapiens) (P31749 whole entry): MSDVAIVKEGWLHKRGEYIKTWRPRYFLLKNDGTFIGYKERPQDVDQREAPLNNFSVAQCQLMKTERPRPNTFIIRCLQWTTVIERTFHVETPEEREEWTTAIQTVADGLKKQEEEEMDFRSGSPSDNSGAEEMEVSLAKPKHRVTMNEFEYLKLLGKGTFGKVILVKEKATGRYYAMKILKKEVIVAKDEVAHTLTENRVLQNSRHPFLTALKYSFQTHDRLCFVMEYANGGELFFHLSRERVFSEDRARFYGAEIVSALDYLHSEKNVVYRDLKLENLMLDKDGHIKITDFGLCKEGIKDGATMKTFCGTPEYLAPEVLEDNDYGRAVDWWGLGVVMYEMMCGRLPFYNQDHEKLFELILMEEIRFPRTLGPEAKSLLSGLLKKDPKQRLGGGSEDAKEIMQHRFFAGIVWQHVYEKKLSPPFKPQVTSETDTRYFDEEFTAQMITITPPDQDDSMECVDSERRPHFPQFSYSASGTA

[23] = biological target: T3, Proto-oncogene tyrosine-protein kinase Src; assay: Inhibition of Src
Summary of the method: as §3

SMILES	IC50 [3] [µM]	IC50 (HT-29) [µM]	inhibition [12] [%]	inhibition [13] [%]	IC50 (HCT-116) [µM]	further results
O=C1NC(=O)c2c1c1c(O)ccc(OS(=O)(=O)O)c1c1[nH]c3ccccc3c21	1.79	46		62	> 50	
Cc1ccc2[nH]c3c4c(OS(=O)(=O)O)ccc(O)c4c4c(c3c2c1)C(=O)NC4=O	0.893	50		70	> 40	
O=C1NC(=O)c2c1c1c(O)ccc(O)c1c1[nH]c3ccc(O)cc3c21	0.023	26.4	83.5	94	2.7	IC50 [23]: 5.4 µM; IC50 (L1210): 1.4 µM
O=C1NC(=O)c2c1c1[nH]cnc1c1[nH]c3ccccc3c21 [GRANULATIMIDE]	0.081		58			IC50 [23]: 0.35 µM
O=c1ccc(=O)c2c1c1[nH]c3ccccc3c1c1c(=O)[nH]c(=O)c21	0.269			86		
O=C1NC(=O)c2c1c1c(c3[nH]c4ccccc4c23)C(=O)CCC1		15.5	8.5	15.3	1.1	

The remaining compounds from weak to strong by IC50 [3], led by results:

IC50 [3] [µM]	IC50 (HT-29) [µM]	inhibition [12] [%]	inhibition [13] [%]	IC50 (HCT-116) [µM]	SMILES	further results
3.7	7.28		66	8.76	CC(C)(C)C(=O)Oc1ccc(O)c2c3c(c4c5ccccc5[nH]c4c12)C(=O)NC3=O	
0.904	46.4	35	93	17.5	O=C1NC(=O)c2c1c1c(O)cccc1c1[nH]c3ccccc3c21	
0.311		2.5	96		O=C1NC(=O)c2c1c1c(O)ccc(O)c1c1[nH]c3ccccc3c21	
0.161	3.8		99	1.6	Cc1ccc2[nH]c3c4c(O)ccc(O)c4c4c(c3c2c1)C(=O)NC4=O	residual activity [1]: 12%; residual activity (Homo sapiens [2]): 90%; residual activity (Homo sapiens [4]): 69%; residual activity [5]: 93%; residual activity [6]: 96%; residual activity [7]: 108%; residual activity [8]: 60%; residual activity [9]: 57%; residual activity [10]: 32%; residual activity [11]: 117%; residual activity [14]: 42%; residual activity (Homo sapiens [15]): 117%; residual activity (Homo sapiens [16]): 86%; residual activity [17]: 102%; residual activity [18]: 28%; residual activity (Homo sapiens [19]): 34%; residual activity [20]: 100%; residual activity [21]: 95%; residual activity [22]: 87%
0.107	20.6	52.5	86	0.7	Cc1ccc2[nH]c3c4c(=O)ccc(=O)c4c4c(=O)[nH]c(=O)c4c3c2c1	
0.043	16.1		72	9.7	O=C1CCc2c1c1c(c3c2[nH]c2ccccc23)C(=O)NC1=O	Activity [12]: inactive; IC50 (L1210): 58.4 µM
0.027	50.6	63	95	15.4	O=c1ccc(=O)c2c1c1[nH]c3ccc(O)cc3c1c1c(=O)[nH]c(=O)c21	residual activity [1]: 22%; residual activity (Homo sapiens [2]): 87%; residual activity (Homo sapiens [4]): 62%; residual activity [5]: 102%; residual activity [6]: 98%; residual activity [7]: 92%; residual activity [8]: 19%; residual activity [9]: 73%; residual activity [10]: 3%; residual activity [11]: 61%; residual activity [14]: 27%; residual activity (Homo sapiens [15]): 103%; residual activity (Homo sapiens [16]): 85%; residual activity [17]: 66%; residual activity [18]: 33%; residual activity (Homo sapiens [19]): 40%; IC50 (L1210): 8.4 µM; residual activity [20]: 16%; residual activity [21]: 77%; residual activity [22]: 87%
0.02			94.4		O=c1[nH]c(=O)c2c1c1[nH]c3ccccc3c1c1c(=O)[nH]c(=O)c21 [BIS-IMIDE A]	Activity [12]: inactive

From ChEMBL document CHEMBL1148789, “Synthesis and biological activities of new checkpoint kinase 1 inhibitors structurally related to granulatimide” (J Med Chem, 2007)
